The text below walks through data of ChEMBL document CHEMBL1212884, “Aryl phosphoramidates of 5-phospho erythronohydroxamic acid, a new class of potent trypanocidal compounds” (J Med Chem, 2010).

Data set [1] has as its system Trypanosoma brucei. Kind of data set: Antitrypanosomal activity against Trypanosoma brucei BS427 after 48 hrs by Alamar blue assay. Type of data set: functional, organism-based. The procedure, abridged:
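Bloodstream-form T. b. brucei s427 wild type, grown in HMI-9 + 10% FCS at 37 °C, 5% CO2. Parasites seeded at 4 × 10^4 cells/mL onto 11-point 1:2 serial dilutions from a 200 μM stock in medium; drug-free well as control. After 48 h, Alamar Blue (0.49 mM in PBS) added, 24 h more; fluorescence ex 544/em 590 nm. EC50 fitted; duplicate, repeated three times.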

Data set [2] is described as follows: Chemical stability of the compound in phosphate buffer saline at pH 7.4 assessed as half life. Type of data set: physicochemical. Conditions: for half-life: phosphate buffer saline; for t1/2: buffer; call rule not given here. The procedure, abridged:
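Compound incubated in phosphate buffer, pH 7.4, 37 °C, to follow chemical hydrolysis; half-life reported in hours.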

For data set [3], the system named is Blood. In words: Half life in mouse blood. The class given is ADME, tissue-based. Summed up:
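Prodrugs incubated in mouse blood to gauge their stability toward esterases. Half-life reported in minutes.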

Data set [4] can be described thus: Chemical stability of the compound in phosphate buffer saline at pH 2 assessed as half life. Type of data set: physicochemical.
In data set [5] the test system is Liver microsomes. Kind of data set: Clearance in pooled human liver microsomes at 0.5 uM. Type of data set: ADME, Microsome. Summed up:
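Pooled human liver microsomes (0.5 mg/mL in 50 mM potassium phosphate, pH 7.4) with compound at 0.5 μM; reaction started with excess NADPH. Samples at 0, 3, 6, 9, 15, 30 min, quenched in acetonitrile with internal standard, centrifuged, analysed by UPLC-MS/MS. Rate constant from exponential decay of compound/internal standard peak-area ratio; clearance given as mL/min/g.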

The mark [6] stands for this setting: Trypanosoma brucei, BS427, 48 h, read-out: EC50.

A value given as a limit tells only on which side of the number the result lay.

With `COC(=O)[C@@H](C)NP(=O)(OC[C@H]1OC(C)(C)O[C@H]1C(=O)NO)Oc1ccc([N+](=O)[O-])cc1` (some centres not stated), in data set [1] (setting [6]), the half-maximal effective concentration (EC50) stood at 43800 nM. Besides, the half-life in data set [2] is 0.85 h.

As for `COC(=O)CNP(=O)(OC[C@H]1OC(C)(C)O[C@H]1C(=O)NO)Oc1ccccc1` (some centres not stated), the EC50 in data set [1] (setting [6]) was found to be 11400 nM. Also, the t1/2 in data set [3] is below 0.25 h.

On to `COC(=O)[C@@H](C)NP(=O)(OC[C@H]1OC(C)(C)O[C@H]1C(=O)NO)Oc1ccccc1` (some centres not stated), for which the half-life in data set [2] is 5 h. This molecule also returned a t1/2 in data set [3] below 0.25 h.

As to `CCOC(=O)[C@@H](C)NP(=O)(OC[C@H]1OC(C)(C)O[C@H]1C(=O)NO)Oc1ccccc1` (some centres not stated), the EC50 in data set [1] (setting [6]) worked out at 780 nM. In addition, the t1/2 in data set [2] is 29 h; in data set [3], below 0.25 h.

As to `COC(=O)[C@H](NP(=O)(OC[C@H]1OC(C)(C)O[C@H]1C(=O)NO)Oc1ccccc1)C(C)C` (some centres not stated), the EC50 in data set [1] (setting [6]) stood at 360 nM. The t1/2 in data set [2] was found to be 21 h; in data set [3] it was 0.75 h.

Turning to `CCOC(=O)[C@H](NP(=O)(OC[C@H]1OC(C)(C)O[C@H]1C(=O)NO)Oc1ccccc1)C(C)C` (some centres not stated), in data set [1] (setting [6]), the EC50 was 240 nM. For the same molecule, the values for the t1/2 in data set [2] and in data set [3] were 61 h and 2 h, respectively.

Turning to `CC(C)[C@@H](NP(=O)(OC[C@H]1OC(C)(C)O[C@H]1C(=O)NO)Oc1ccccc1)C(=O)OC(C)(C)C` (some centres not stated), the EC50 in data set [1] (setting [6]) is 90 nM. Also, the t1/2 in data set [2] was determined as 68 h; in data set [4] it was 28 h; in data set [3], 2 h. Besides, the CL in data set [5] came out at 5 mL/min/g.

`COC(=O)[C@@H](C)NP(=O)(OC[C@H]1OC(C)(C)O[C@H]1C(=O)NO)Oc1ccc(C)cc1` (some centres not stated): the EC50 in data set [1] (setting [6]) was 310 nM. For the same molecule, the t1/2 is 30 h in data set [2] and below 0.25 h in data set [3].

Regarding `CCOC(=O)[C@@H](C)NP(=O)(OC[C@H]1OC(C)(C)O[C@H]1C(=O)NO)Oc1ccc(C)cc1` (some centres not stated), the EC50 in data set [1] (setting [6]) was 180 nM. For the same molecule, in data set [2], the t1/2 is 34 h.

In the case of `COC(=O)[C@H](NP(=O)(OC[C@H]1OC(C)(C)O[C@H]1C(=O)NO)Oc1ccc(C)cc1)C(C)C` (some centres not stated), the EC50 in data set [1] (setting [6]) was 150 nM. Further, the t1/2 in data set [2] was determined as 45 h; in data set [4], 28 h.

With `CCOC(=O)[C@H](NP(=O)(OC[C@H]1OC(C)(C)O[C@H]1C(=O)NO)Oc1ccc(C)cc1)C(C)C` (some centres not stated), the EC50 in data set [1] (setting [6]) was determined as 40 nM. Also, the values for the t1/2 in data set [2], in data set [4] and in data set [3] were 25 h, 15 h and 0.75 h, respectively.

On to `COC(=O)[C@@H](C)NP(=O)(OC[C@H]1OC(C)(C)O[C@H]1C(=O)NO)Oc1ccc(OC)cc1` (some centres not stated), for which, in data set [1] (setting [6]), the EC50 was found to be 3790 nM. The t1/2 in data set [4] stood at 8.5 h.

For the molecule `CCOC(=O)[C@H](NP(=O)(OC[C@H]1OC(C)(C)O[C@H]1C(=O)NO)Oc1ccc(OC)cc1)C(C)C` (some centres not stated), the EC50 in data set [1] (setting [6]) was 110 nM.

In the case of `COC(=O)[C@@H](C)NP(=O)(OC[C@H]1OC(C)(C)O[C@H]1C(=O)NO)Oc1cccc(C)c1C` (some centres not stated), the EC50 in data set [1] (setting [6]) worked out at 270 nM. In addition, the half-life in data set [2] is 30 h.

Regarding `CCOC(=O)[C@H](NP(=O)(OC[C@H]1OC(C)(C)O[C@H]1C(=O)NO)Oc1cccc(C)c1C)C(C)C` (some centres not stated), the 50% effective concentration (EC50) in data set [1] (setting [6]) is 50 nM. The t1/2 in data set [2] is 48 h; in data set [4], 10 h; in data set [3], 1 h.

With `Cc1cccc(OP(=O)(N[C@@H](C(=O)OC(C)(C)C)C(C)C)OC[C@H]2OC(C)(C)O[C@H]2C(=O)NO)c1C` (some centres not stated), the 50% effective concentration (EC50) in data set [1] (setting [6]) was found to be 8 nM. Also, the t1/2 was above 24 h in data set [2] and above 8 h in data set [3]. The CL in data set [5] amounted to 10 mL/min/g.

As for `CC1(C)O[C@H](COP2(=O)OCc3ccccc3O2)[C@H](C(=O)NO)O1` (some centres not stated), the EC50 entry in data set [1] is “Not Active”.

`CC1(C)O[C@H](COP(=O)(O)O)[C@H](C(=O)NO)O1`: in data set [1] (setting [6]), the EC50 was above 330000 nM.
